Apaf-1 act = human Apaf-1 activation. O14727. 330,000 compounds, 0.31% hits. AID 489031. activity change, negative = activation, % at 20 µM. Apaf-1 apoptosome caspase-3 activation, DEVD-Rh110 fluorescence; hits give low values;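 active means activity change at or below -40% at 20 µM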
Target sequence (O14727 whole entry, looked up): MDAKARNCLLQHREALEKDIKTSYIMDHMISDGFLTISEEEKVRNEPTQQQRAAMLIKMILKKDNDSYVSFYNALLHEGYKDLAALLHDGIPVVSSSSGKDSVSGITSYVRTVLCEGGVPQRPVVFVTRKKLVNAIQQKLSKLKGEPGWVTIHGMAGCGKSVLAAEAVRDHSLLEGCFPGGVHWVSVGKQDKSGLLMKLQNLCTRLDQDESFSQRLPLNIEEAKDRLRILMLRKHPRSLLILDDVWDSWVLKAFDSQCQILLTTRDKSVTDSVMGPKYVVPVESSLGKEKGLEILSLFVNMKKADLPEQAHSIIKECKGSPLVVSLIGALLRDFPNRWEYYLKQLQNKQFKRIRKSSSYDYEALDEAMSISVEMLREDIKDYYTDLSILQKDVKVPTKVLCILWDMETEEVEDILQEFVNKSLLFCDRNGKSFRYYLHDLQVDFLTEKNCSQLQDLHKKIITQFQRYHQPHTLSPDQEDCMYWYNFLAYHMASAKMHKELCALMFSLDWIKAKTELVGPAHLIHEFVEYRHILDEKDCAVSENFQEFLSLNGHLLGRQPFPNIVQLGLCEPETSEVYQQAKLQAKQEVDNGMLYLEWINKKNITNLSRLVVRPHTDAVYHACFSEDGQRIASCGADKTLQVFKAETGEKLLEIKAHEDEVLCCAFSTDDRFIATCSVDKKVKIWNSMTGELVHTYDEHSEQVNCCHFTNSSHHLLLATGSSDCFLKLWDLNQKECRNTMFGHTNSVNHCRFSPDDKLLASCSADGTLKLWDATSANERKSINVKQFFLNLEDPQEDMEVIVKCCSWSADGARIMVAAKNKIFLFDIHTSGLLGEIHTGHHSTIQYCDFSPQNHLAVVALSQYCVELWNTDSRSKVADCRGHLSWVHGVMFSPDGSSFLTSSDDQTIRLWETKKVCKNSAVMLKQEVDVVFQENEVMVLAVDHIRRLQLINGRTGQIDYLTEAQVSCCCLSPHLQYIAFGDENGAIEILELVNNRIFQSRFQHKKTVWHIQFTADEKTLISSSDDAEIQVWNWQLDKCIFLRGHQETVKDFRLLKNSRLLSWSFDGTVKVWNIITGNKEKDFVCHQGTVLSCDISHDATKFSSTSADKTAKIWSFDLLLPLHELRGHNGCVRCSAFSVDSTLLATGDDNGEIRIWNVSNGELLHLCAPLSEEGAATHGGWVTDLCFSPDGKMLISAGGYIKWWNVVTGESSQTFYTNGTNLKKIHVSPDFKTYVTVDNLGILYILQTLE
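system = biochemical Apaf-1 apoptosome reconstitution | buffer or medium = 20 mM HEPES pH 7.5 with CHAPS, BSA | also added = dATP and cytochrome c as apoptosome triggers, (Z-DEVD)2-Rh110 substrate | incubation = 30 min compound preincubation and 50 min reaction, both room temperature | measured by = fluorescence, 540 nm emission, 480 nm excitation | read-out basis = Caspase-3 cleavage activity downstream of Apaf-1 activation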
Rh110 interf act = counter-screen for Apaf-1 activators: fluorescence interference | shares compounds with Apaf-1 act | Rh110 fluorescence interference, quenched caspase reaction, Ex480/Em540 | fluorescence interference (activity change), % at 20 µM, hits read low | 980 tested, under 10 active | AID 504616;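 active means mean activity change at or below -40% when tested at 20 µM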
Apaf-1 act conf = confirmation of human Apaf-1 activators; 980 compounds, 5% hits; reconstituted apoptosome caspase-3 activity, DEVD-Rh110 fluorescence; hits give low values; activity change, negative = activation, % at 20 µM; shares compounds with Apaf-1 act;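 active means mean activity change at or below -40%, meaning activation of 40% or more, at 20 µM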
An asterisk follows results filed as active; . = no result shown; + = active, no number. These entries were drawn from the full list.

SMILES	Apaf-1 act	Rh110 interf act	Apaf-1 act conf
COc1ccc(Cn2nc(-c3ccccc3)c(N3CCCCC3)cc2=O)cc1	46	.	.
COC(=O)c1ccc(NC(=S)N2CCN(Cc3ccc(Cl)cc3)CC2)cc1	-350*	7	10
COc1cccc2c1C(=O)c1ccc3ccccc3c1C2=O	72	.	.
O=C(CCc1ccccc1)N[C@@H]1c2ccccc2CC[C@H]1OCc1ccccc1	-41*	2	6
CCOC(=O)c1c(-c2ccc(OC)cc2)oc2cc(Br)c(O)cc12	-62*	-1	-28
Cc1cccc(NC(=O)NC2CCCc3ccccc32)c1 (stereo not drawn)	-379*	1	0
CC(/C=C/c1ccc2c(c1)OCO2)=N/NC(=O)c1ccncc1	-42*	-4	4
CCOc1cc(CNc2ccc(O)cc2)ccc1OCc1ccc(Cl)cc1Cl	94	.	.
CCn1c(=O)c2cc(C(=O)N(C)c3cc(C)ccc3OC)sc2c2ccccc21	53	.	.
Cc1cc(C)c(S(=O)(=O)NCc2ccc3c(c2)cc(C)n3C)c(C)c1	44	.	.
CCN(C(=O)c1coc(=O)c(Br)c1)c1ccc2c(c1)OCO2	59	.	.
COc1cc(OC)cc(-c2sc3ccc(OC)cc3c2-c2ccc(OCCN3CCCCC3)cc2)c1	60	.	.
CN(Cc1ccccc1)c1oc(-c2ccco2)nc1C#N	41	.	.
O/C=c1\ccc2cccc3nc(C(F)(F)F)nc1c23	79	.	.
CC(C)=NOc1nc(N(C)C)nc(N(C)C)n1	-76*	3	1
COCCN(Cc1ccccc1)C(=O)C1CCN(S(=O)(=O)c2ccc3c(c2)OCCO3)CC1	49	.	.
CCCCCc1cc(=O)oc2c(C(CCN(CC)CC)c3ccc(OC)cc3)c(OC)cc(OC)c12 (stereo not drawn)	61	.	.
O=C(NCc1cccnc1)c1cc(Sc2cccc(Cl)c2)nc2ccccc12	-47*	12	19
CCN1C(N(C)CCc2c[nH]c3ccccc23)=N[C@@H](c2cccc(C(F)(F)F)c2)C(C(=O)OC)=C1C	55	.	.
CCCCN(C(=O)c1cccc(S(=O)(=O)N2CCOCC2)c1)c1c(N)n(CCC)c(=O)[nH]c1=O	-84*	0	5
c1ccc2c(C[C@@H]3CNCCN3CCCCC3CCCCC3)cccc2c1	71	.	.
CCC[C@@H](CN1CCC[C@H]1CN1C(N)=NC[C@H]1CC(C)C)N1C[C@@H](Cc2ccccc2)N(CCCC2CCCC2)C1=N	59	.	.
Cc1ccccc1NC1=C/C(=N\S(=O)(=O)c2ccc(C(=O)O)cc2)c2ccccc2C1=O	97	.	.
C#CCOCCOCCOCCNc1nc(N2CCN(C(=O)CCCCCCCCCCNC(=O)Cn3cc(CCCCCN)nn3)CC2)nc(N2CCN(C(=O)CCCCCCCCCCNC(=O)Cn3cc(CCCCCN)nn3)CC2)n1	65	.	.
C#CCOCCOCCOCCNc1nc(N2CCN(C(=O)C([C@@H](C)O)n3cc([C@@H](N)CCCCN)nn3)CC2)nc(N2CCN(C(=O)[C@H](CCCN=C(N)N)n3cc(C(N)[C@@H](C)CC)nn3)CC2)n1 (stereo partly drawn)	46	.	.
SMILES	Apaf-1 act	Rh110 interf act	Apaf-1 act conf
COc1ccc(CCN2CCC(Nc3nc4ccccc4n3Cc3ccc(F)cc3)CC2)cc1	56	.	.
COc1ccc(-c2cc(C)no2)cc1S(=O)(=O)NCCc1ccco1	-382*	5	-1
Cn1c(=O)nc2n(Cc3ccccc3)c3ccccc3cc-2c1=O	-172*	2	14
CN1CCC[C@H]1c1cccnc1	-2	.	.
Cc1noc(C)c1COC(=O)C1COc2ccccc2O1 (stereo not drawn)	-73*	-6	12
CCOc1cccc2sc(N(CCCN(C)C)C(=O)c3ccc(S(=O)(=O)N(C)Cc4ccccc4)cc3)nc12	62	.	.
COc1ccc(CCNC(=O)C(=O)NCC2CCCN2S(=O)(=O)c2ccc(OC)cc2)cc1 (stereo not drawn)	61	.	.
Cc1cccc(NC(=O)c2ccccc2OCC(=O)N2CCOCC2)c1C	-546*	20	14
O=C1c2ccccc2C(=O)C1c1ccc2ccccc2n1	-334*	6	5
CN(C)c1cc(N/N=C\c2ccccc2)nc(N(C)C)n1	95	.	.
COC(=O)C1=C(C)N(Cc2ccccc2)C(=NCc2cccc(Cl)c2)N[C@H]1c1ccccc1	56	.	.
CCc1ccccc1OC[C@@H](O)CN[C@H]1CCCc2ccccc21	46	.	.
COc1ccc(OCC(NS(=O)(=O)c2ccc(-n3cnnn3)cc2)C(C)C)cc1 (stereo not drawn)	-424*	13	6
COc1ccc(-n2c(NC(=O)c3ccco3)c(C#N)c3nc4ccccc4nc32)cc1	96	.	.
CC1(C)Cc2ccccc2C2=NNC(=O)C2=N1	62	.	.

Compound activity as filed in PubChem BioAssay.
